From ChEMBL document CHEMBL4334464, “From Phenylthiazoles to Phenylpyrazoles: Broadening the Antibacterial Spectrum toward Carbapenem-Resistant Bacteria” (J Med Chem, 2019)
Converted amounts (≈) assume the structure as drawn. The source made the active and inactive calls. No cut-off for these calls is given here.

Experiments:
[1] = test system: Staphylococcus aureus; test: Antibacterial activity against methicillin-resistant Staphylococcus aureus NRS384-USA300 clinical isolates after 18 to 20 hrs in aerobic condition by CLSI protocol based broth microdilution assay; assay type: functional
[2] = test system: Escherichia coli; test: Antimicrobial activity against Escherichia coli JW55031 harboring deltatolC mutant after 18 to 20 hrs in aerobic condition by CLSI protocol based broth microdilution assay; assay type: functional
[3] = test system: Staphylococcus aureus; test: Antibacterial activity against vancomycin-resistant Staphylococcus aureus isolate 10 after 18 to 20 hrs in aerobic condition by CLSI-based broth microdilution assay; assay type: functional
[4] = test system: Staphylococcus aureus; test: Antibacterial activity against vancomycin-resistant Staphylococcus aureus isolate 12 after 18 to 20 hrs in aerobic condition by CLSI-based broth microdilution assay; assay type: functional
[5] = test system: Staphylococcus aureus; test: Bactericidal activity against methicillin-resistant Staphylococcus aureus NRS123-USA400 clinical isolates at 5 times MIC incubated over 24 hrs followed by replating on tryptic soy agar plate and further incubated for 18 to 20 hrs by time kill assay; assay type: functional, organism-based
[6] = test system: Enterococcus faecalis; test: Antibacterial activity against vancomycin-resistant Enterococcus faecalis ATCC 51299 clinical isolates after 18 to 20 hrs in aerobic condition by CLSI-based broth microdilution assay; assay type: functional
[7] = test system: Enterococcus faecium; test: Antibacterial activity against vancomycin-resistant Enterococcus faecium ATCC 700221 clinical isolates after 18 to 20 hrs in aerobic condition by CLSI-based broth microdilution assay; assay type: functional
[8] = test system: Listeria monocytogenes; test: Antibacterial activity against Listeria monocytogenes ATCC 19111 after 18 to 20 hrs in aerobic condition by CLSI-based broth microdilution assay; assay type: functional
[9] = test system: Streptococcus pneumoniae; test: Antibacterial activity against cephalosporin-resistant Streptococcus pneumoniae ATCC 51916 clinical isolates after 18 to 20 hrs by CLSI-based broth microdilution assay; assay type: functional
[10] = test system: Streptococcus pneumoniae; test: Antibacterial activity against methicillin-resistant Streptococcus pneumoniae ATCC 700677 clinical isolates after 18 to 20 hrs by CLSI-based broth microdilution assay; assay type: functional
[11] = test system: Clostridioides difficile; test: Antibacterial activity against Clostridium difficile ATCC BAA 1870 incubated for 48 hrs in anaerobic condition by CLSI-based broth microdilution assay; assay type: functional; conditions: ATCC BAA 1870, 48 h
[12] = test system: Staphylococcus aureus; test: Antibiofilm activity against methicillin-resistant Staphylococcus aureus NRS384-USA300 clinical isolates assessed as inhibition of biofilm formation at 0.5 times MIC incubated for 24 hrs by crystal violet staining based spectrophotometric method relative to control; assay type: functional
[13] = test system: Staphylococcus aureus; test: Antibacterial activity against methicillin-resistant Staphylococcus aureus NRS123-USA400 infected in mouse J774 cells assessed as reduction in intracellular bacterial cells at 2 times MIC incubated for 24 hrs followed by re-plating on TSA plate and measured after 18 to 22 hrs relative to control; assay type: functional
Method in brief: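 J774 murine macrophages were infected with MRSA USA400 and then treated at 2×MIC for 24 h, in triplicate. The read-out was percent reduction in intracellular colony-forming units versus untreated infected cells.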

[14] = test system: Escherichia coli; test: Antibacterial activity against carbapenem-resistant Escherichia coli BAA-2452 clinical isolates after 18 to 20 hrs in aerobic condition by CLSI-based broth microdilution assay; assay type: functional
[15] = test system: Escherichia coli; test: Antibacterial activity against carbapenem-resistant Escherichia coli BAA-2469 clinical isolates after 18 to 20 hrs in aerobic condition by CLSI-based broth microdilution assay; assay type: functional
[16] = test system: Klebsiella pneumoniae; test: Antibacterial activity against carbapenem-resistant Klebsiella pneumoniae ATCC BAA-1705 clinical isolates after 18 to 20 hrs in aerobic condition by CLSI-based broth microdilution assay; assay type: functional
[17] = test system: Klebsiella pneumoniae; test: Antibacterial activity against carbapenem-resistant Klebsiella pneumoniae ATCC BAA-2146 clinical isolates after 18 to 20 hrs in aerobic condition by CLSI-based broth microdilution assay; assay type: functional
[18] = test system: Acinetobacter baumannii; test: Antibacterial activity against carbapenem-resistant Acinetobacter baumannii ATCC BAA 1605 clinical isolates after 18 to 20 hrs in aerobic condition by CLSI-based broth microdilution assay; assay type: functional
[19] = test system: Pseudomonas aeruginosa; test: Antibacterial activity against carbapenem-resistant Pseudomonas aeruginosa ATCC 1744 clinical isolates after 18 to 20 hrs in aerobic condition by CLSI-based broth microdilution assay; assay type: functional
[20] = test system: Staphylococcus aureus; test: Antibacterial activity against Methicillin-sensitive Staphylococcus aureus ATCC 6538 clinical isolates after 18 to 20 hrs in aerobic condition by CLSI protocol based broth microdilution assay; assay type: functional
[21] = test system: Staphylococcus aureus; test: Antibacterial activity against Methicillin-sensitive Staphylococcus aureus NRS107 clinical isolates after 18 to 20 hrs in aerobic condition by CLSI protocol based broth microdilution assay; assay type: functional
[22] = test system: Staphylococcus aureus; test: Antibacterial activity against linezolid-resistant/Methicillin-resistant Staphylococcus aureus NRS119 clinical isolates after 18 to 20 hrs in aerobic condition by CLSI protocol based broth microdilution assay; assay type: functional
[23] = test system: Staphylococcus aureus; test: Antibacterial activity against Methicillin-resistant Staphylococcus aureus NRS123-USA400 clinical isolates after 18 to 20 hrs in aerobic condition by CLSI protocol based broth microdilution assay; assay type: functional
[24] = test system: Staphylococcus epidermidis; test: Antibacterial activity against Staphylococcus epidermidis NRS101 after 18 to 20 hrs in aerobic condition by CLSI-based broth microdilution assay; assay type: functional
[25] = test system: Acinetobacter baumannii; test: Antibacterial activity against Acinetobacter baumannii ATCC 19606 clinical isolates after 18 to 20 hrs in aerobic condition by CLSI-based broth microdilution assay; assay type: functional; conditions: ATCC 19606 = CIP 70.34 = JCM 6841
[26] = test system: Escherichia coli; test: Antibacterial activity against Escherichia coli BW25113 clinical isolates after 18 to 20 hrs in aerobic condition by CLSI-based broth microdilution assay; assay type: functional
[27] = test system: Klebsiella pneumoniae; test: Antibacterial activity against Klebsiella pneumoniae BAA-1706 clinical isolates after 18 to 20 hrs in aerobic condition by CLSI-based broth microdilution assay; assay type: functional
[28] = test system: Pseudomonas aeruginosa; test: Antibacterial activity against Pseudomonas aeruginosa ATCC 15442 clinical isolates after 18 to 20 hrs in aerobic condition by CLSI-based broth microdilution assay; assay type: functional

`C/C(=N\NC1=NCCN1)c1cnn(-c2ccc(C#Cc3ccccc3)cc2)c1C` gave an MIC [1] of 4 µg/mL (≈ 10.5 µM) and an MIC [2] of 4 µg/mL (≈ 10.5 µM).

With `CN[C@H](CC(C)C)C(=O)N[C@H]1C(=O)N[C@@H](CC(N)=O)C(=O)N[C@H]2C(=O)N[C@H]3C(=O)N[C@H](C(=O)N[C@H](C(=O)O)c4cc(O)cc(O)c4-c4cc3ccc4O)[C@H](O)c3ccc(c(Cl)c3)Oc3cc2cc(c3O[C@@H]2O[C@H](CO)[C@@H](O)[C@H](O)[C@H]2O[C@H]2C[C@](C)(N)[C@H](O)[C@H](C)O2)Oc2ccc(cc2Cl)[C@H]1O` [VANCOMYCIN] the MIC [3] was over 64 µg/mL, the MIC [4] was 64 µg/mL (≈ 44.2 µM) and the Activity [5] was “Active”. For the same molecule, the MIC [6] was 32 µg/mL (≈ 22.1 µM), the MIC [7] was over 64 µg/mL and the MIC [8] was 2 µg/mL (≈ 1.38 µM). For the same molecule, the MIC [9] was 2 µg/mL (≈ 1.38 µM), the MIC [10] was 1 µg/mL (≈ 0.69 µM) and the MIC [11] was 1 µg/mL (≈ 0.69 µM). For the same molecule, the “inhibition (INH)” value [12] was 18% and the Activity [13] was “inactive”.

Work on `CCN(CC)CC#Cc1ccc(-n2ncc(/C(C)=N/NC3=NCCN3)c2C)cc1` yielded an MIC [1] of over 128 µg/mL and an MIC [2] of over 128 µg/mL.

`C[C@@H](O)[C@H]1C(=O)N2C(C(=O)O)=C(S[C@@H]3CN[C@H](C(=O)N(C)C)C3)[C@H](C)[C@H]12` [MEROPENEM] showed an MIC [14] of 32 µg/mL (≈ 83.4 µM), an MIC [15] of 32 µg/mL (≈ 83.4 µM) and an MIC [16] of 32 µg/mL (≈ 83.4 µM). For the same molecule, the MIC [17] was 64 µg/mL (≈ 167 µM), the MIC [18] was 32 µg/mL (≈ 83.4 µM) and the MIC [19] was 16 µg/mL (≈ 41.7 µM).

Work on `C/C(=N\NC(=N)N)c1cnn(-c2ccc(C#CC3CC3)cc2)c1C` yielded an MIC [1] of 8 µg/mL (≈ 25 µM) and an MIC [2] of 8 µg/mL (≈ 25 µM).

`C/C(=N\NC1=NCCN1)c1cnn(-c2ccc(C#CC3(O)CCCCC3)cc2)c1C` gave an MIC [1] of 64 µg/mL (≈ 158 µM) and an MIC [2] of 32 µg/mL (≈ 79.1 µM).

For `C/C(=N\NC1=NCCN1)c1cnn(-c2ccc(C#CC3CC3)cc2)c1C`, the MIC [1] was 16 µg/mL (≈ 46.2 µM) and the MIC [2] was 32 µg/mL (≈ 92.4 µM).

Molecule `CC(=O)NC[C@H]1CN(c2ccc(N3CCOCC3)c(F)c2)C(=O)O1` [LINEZOLID] has an MIC [1] of 1 µg/mL (≈ 2.96 µM), an MIC [20] of 1 µg/mL (≈ 2.96 µM) and an MIC [21] of 1 µg/mL (≈ 2.96 µM). For the same molecule, the MIC [22] was 32 µg/mL (≈ 94.9 µM), the MIC [23] was 1 µg/mL (≈ 2.96 µM) and the MIC [3] was 1 µg/mL (≈ 2.96 µM). It also gave an MIC [4] of 1 µg/mL (≈ 2.96 µM), an MIC [24] of at most 0.5 µg/mL and an MIC [7] of 1 µg/mL (≈ 2.96 µM). The MIC [8] was 1 µg/mL (≈ 2.96 µM).

For `C/C(=N\NC(=N)N)c1sc(-c2ccc(C#CC3CCCC3)cc2)nc1C`, the Activity [2] was “inactive”, the Activity [25] was “inactive” and the Activity [26] was “inactive”. For the same molecule, the Activity [27] was “inactive” and the Activity [28] was “inactive”.

Work on `CN(C)c1cc(NC(=O)CNC(C)(C)C)c(O)c2c1C[C@H]1C[C@H]3[C@H](N(C)C)C(O)=C(C(N)=O)C(=O)[C@@]3(O)C(O)=C1C2=O` [TIGECYCLINE] yielded an MIC [14] of 0.25 µg/mL (≈ 0.427 µM), an MIC [15] of 0.5 µg/mL (≈ 0.854 µM) and an MIC [16] of 1 µg/mL (≈ 1.71 µM). It also gave an MIC [17] of 4 µg/mL (≈ 6.83 µM), an MIC [18] of 1 µg/mL (≈ 1.71 µM) and an MIC [19] of 8 µg/mL (≈ 13.7 µM).

With `CCCCCCC#Cc1ccc(-n2ncc(/C(C)=N/NC3=NCCN3)c2C)cc1` the MIC [1] was 4 µg/mL (≈ 10.2 µM) and the MIC [2] was 8 µg/mL (≈ 20.5 µM).

Molecule `C/C(=N\NC(=N)N)c1cnn(-c2ccc(C#CC(C)(C)O)cc2)c1C` has an MIC [1] of 128 µg/mL (≈ 378 µM) and an MIC [2] of 128 µg/mL (≈ 378 µM).

In the case of COLISTIN, the MIC [14] is reported as 0.06 µg/mL, the MIC [15] is reported as 0.06 µg/mL and the MIC [16] is reported as 0.125 µg/mL. The MIC [17] was 0.25 µg/mL, the MIC [18] was 0.25 µg/mL and the MIC [19] was 1 µg/mL.
